Hits are enriched below; roughly 7.6% of the tested compounds scored in any of these assays.
DAT uptake mod: modulates human dopamine transporter uptake under cocaine. Q01959. LLC-PK1 hDAT cells, [14C]-dopamine uptake with cocaine IC80; actives deviate in either direction. B-score at 10 µM. 110,000 tested, 1.3% active. AID 449768;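 active = Z score or B-score, a plate-position-corrected score, falls beyond the plate's 99.7% confidence bounds, in either direction; inactive = both scores lie inside the 99.7% bounds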
Jurkat viability: cytotoxicity toward Jurkat cells; Jurkat E6.1 viability, ATP luminescence, 48 h; inhibition, % at 4 µM; 56,000 tested, 1.2% active;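 active = inhibition above the mean inhibition of all tested compounds plus 3 SD, cut at about 28% in these data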
M1 antag: M1 muscarinic receptor (rat) antagonism; CHO-M1 cells, Fluo-4 calcium, ACh EC80 antagonist mode; active compounds read low; P08482; 64,000 tested, 3.4% active; B-score at 10 µM;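 active = calcium fluorescence response, raw or row-and-column corrected B-score, differing from the plate sample mean either way at a set confidence level, mostly lower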
HEK293 NFkB inh: lowers PMA/ionomycin-induced NF-kB signal in HEK293 cells | AID 465 | 62,000 tested, 0.21% active | HEK-293 NF-kB luciferase reporter, luminescence | inhibition, % at 3 µM;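 active = inhibition above the mean of all tested compounds plus 3 SD, cut at about 40% in these data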
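Timing: 1 h pretreatment, 16 h stimulation, 37 °C; system: HEK-293 cells with stable firefly luciferase reporter driven by four HIV NF-kB elements; doses: 3 µM once, 0.30% DMSO; measured by: luciferase luminescence; control set: DMSO and 10 µM reference inhibitor; repeats: single test; reagent: PMA plus ionomycin mix as NF-kB-activating stimulus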
D1 allo mod: D1 dopamine receptor (human) allosteric modulation; P21728; HEK293 D1, CRE-luciferase, dopamine EC30 potentiation; actives deviate in either direction; B-score at 10 µM; 58,000 tested, 5.9% active;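 active = luminescence count or its row- and column-corrected plate score outside the 99.7% band of the plate's sample wells, on either side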
Target sequence (P21728 whole entry, looked up): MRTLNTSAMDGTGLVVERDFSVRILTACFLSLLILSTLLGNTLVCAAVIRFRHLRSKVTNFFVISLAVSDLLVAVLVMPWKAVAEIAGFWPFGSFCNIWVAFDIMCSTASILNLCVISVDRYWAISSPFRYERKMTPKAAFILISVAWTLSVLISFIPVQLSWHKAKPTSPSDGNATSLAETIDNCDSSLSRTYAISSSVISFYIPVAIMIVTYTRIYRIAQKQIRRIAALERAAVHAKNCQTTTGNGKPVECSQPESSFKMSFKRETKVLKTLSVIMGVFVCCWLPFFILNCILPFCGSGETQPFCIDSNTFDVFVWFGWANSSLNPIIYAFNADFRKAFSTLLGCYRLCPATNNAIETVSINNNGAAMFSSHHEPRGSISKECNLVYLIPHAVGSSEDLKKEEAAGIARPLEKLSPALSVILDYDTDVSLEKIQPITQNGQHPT
M1 agonist: activates the M1 muscarinic receptor; CHO-M1 cells, Fluo-4 calcium fluorescence, agonist mode; active compounds read high; B-score at 10 µM; 64,000 tested, 3% active; AID 626;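 active = fluorescence rise, raw or as B-score row- and column-corrected plate score, outside the 99.7% band of its plate's samples, either direction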
M1 antag conf: confirmation of rat M1 muscarinic receptor antagonists | CHO-M1 cells, Fluo-4 calcium, ACh EC80 antagonism; active compounds read low | AID 677 | shares compounds with M1 antag | calcium response (max-min fluorescence) at 10 µM | 1,700 tested, 43% active;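 active = calcium response below the same-plate mean of wells given acetylcholine alone at its 80%-effect dose, minus 3 SD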
mGluR4 antag: acts on human mGluR4 in M1 antagonist selectivity test. shares compounds with M1 antag. CHO-mGluR4 calcium flux, Fluo-4 fluorescence, glutamate EC80; active compounds read low. AID 678. fluorescence response (max-min) at 10 µM. 1,700 tested, 0.9% active;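 active = fluorescence response below the plate's average for near-maximal glutamate wells, less 3 SD of those wells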;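 also: raw unnormalized fluorescence span taken in the window right after glutamate addition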
Large screens that a line does not name were inactive (follow-up assays come after a bar, where shown).

CCc1cc2c(NCCN3CCCCC3)ncnc2s1	M1 antag -4.3 (no result: Jurkat viability, D1 allo mod) | M1 antag conf 534 | mGluR4 antag inactive
O=C(NCCCN1CCOCC1)NC12CC3CC(CC(C3)C1)C2	none
Cc1onc(-c2ccccc2Cl)c1C(=O)Nc1ccc(-n2nncc2-c2ccco2)cc1	M1 antag -1.9 (no result: Jurkat viability, D1 allo mod) | M1 antag conf 379 | mGluR4 antag inactive
COC(=O)/C=c1/sc2nc3ccccc3n2c1=O	M1 antag -2.5 | M1 antag conf inactive | mGluR4 antag inactive
CC(C)(O)[C@H](O)COc1c2occc2cc2ccc(=O)oc12	none (no result: Jurkat viability, M1 antag, HEK293 NFkB inh, D1 allo mod, M1 agonist)
CC(C)n1c(SCC(N)=O)nc2c1c(=O)n(C)c(=O)n2C	none
CC(C)OCCCNC(=O)c1cc2c(s1)CS(=O)(=O)C2	M1 antag -4.6 (no result: Jurkat viability) | M1 antag conf inactive | mGluR4 antag inactive
OC(C#CCN1CCCC1)c1ccccc1 (stereo not drawn)	M1 antag -3 (no result: D1 allo mod) | M1 antag conf inactive | mGluR4 antag inactive
CCOC(=O)c1nnc2cc(-c3ccccc3)nn2c1C	M1 antag -2.6 | M1 antag conf inactive | mGluR4 antag inactive
CC(=O)Nc1ccc(CN2CCCCCCC2)cc1	M1 antag -1.9 | M1 antag conf 488 | mGluR4 antag inactive
CN(C)c1ccc(C2C3C(=O)NC(=O)C3ON2c2ccc(Cl)cc2)cc1 (stereo not drawn)	none
COc1ccc(NC(=O)CSc2nc(C)c3c(c2C#N)CCCC3)cc1	none (no result: Jurkat viability, M1 antag, HEK293 NFkB inh, D1 allo mod, M1 agonist)
CCOc1ccc2c(c1)c1nnc(SCC(=O)N3CCC(C)CC3)nc1n2C	M1 antag -4.6 | M1 antag conf 333 | mGluR4 antag inactive
O=C(C1CCCN(S(=O)(=O)c2cccs2)C1)N1CCC(N2CCCCC2)CC1 (stereo not drawn)	none
O=C(c1ccccc1Cl)N1N=C(c2ccc(Br)cc2)CC1c1nc2ccccc2[nH]1 (stereo not drawn)	none (no result: Jurkat viability, M1 antag, HEK293 NFkB inh, D1 allo mod, M1 agonist)
CCOC(=O)c1ccccc1NC1c2ccccc2C(=O)N1C1CCN(C(=O)OCC)CC1 (stereo not drawn)	M1 antag -1.6 | M1 antag conf 384 | mGluR4 antag inactive
Cc1cccc(OCC(=O)Nc2ccc3c(c2)OCCO3)c1	M1 antag -5 | M1 antag conf inactive | mGluR4 antag inactive
CCN1CCN(c2cc(C)c3cc(NC(=O)c4ccc5c(c4)OCO5)ccc3n2)CC1	M1 antag -2.6, D1 allo mod -5 | M1 antag conf 502 | mGluR4 antag inactive
CC(=O)Nc1ccc(N2CCCCC2)cc1	none (no result: Jurkat viability, M1 antag, HEK293 NFkB inh, D1 allo mod, M1 agonist)
CCOC(=O)C1CCCN(C(=O)CN2C(=O)C(CC)Oc3ccc(C)cc32)C1 (stereo not drawn)	none
CS(=O)(=O)N(CC(N)=O)c1ccc2c(c1)OCO2	none
COc1ccccc1N1CCN(CCCC(=O)c2ccc(F)cc2)CC1	M1 antag -2 | M1 antag conf 266 | mGluR4 antag inactive
O=C(CSCC(=O)N1CCCc2ccccc21)Nc1nc(-c2ccccc2)cs1	none (no result: Jurkat viability, M1 antag, HEK293 NFkB inh, D1 allo mod, M1 agonist)
N#CCSc1nc2scc(-c3cccs3)c2c(=O)n1CCc1ccccc1	M1 antag -3.3 | M1 antag conf inactive | mGluR4 antag inactive
O=C(OCCCN1CCCC1)C1(c2ccccc2)CCCC1	M1 antag -18 (no result: Jurkat viability, HEK293 NFkB inh) | M1 antag conf 27 | mGluR4 antag inactive
CCN(CC)S(=O)(=O)c1ccc(F)c(C(=O)NCCC(C)C)c1	none
CCCCN(CC)CCNC(=O)c1cc2c(=O)n(C)c3ccccc3c2n1C	M1 antag -4.3 | M1 antag conf 412 | mGluR4 antag inactive
c1cc2c3c(cccc3c1)C(N1CCCCC1)=N2	M1 antag -6.8 | M1 antag conf 224 | mGluR4 antag inactive
Cn1c(=O)[nH]c(=O)c2c1nc(SCCN1CCCCC1)n2Cc1ccccc1	M1 antag -3.8 | M1 antag conf 530 | mGluR4 antag inactive
Cn1c(C(=O)NC2CC2)cc2c(=O)n(C)c3ccccc3c21	none
CCOC(=O)C1CCCN(C(=O)CC(c2ccccc2)c2ccccc2)C1 (stereo not drawn)	none (no result: Jurkat viability, M1 antag, HEK293 NFkB inh, D1 allo mod, M1 agonist)
CCCNC(=O)C1=C(C)C(=O)OC12CCC(C)CC2 (stereo not drawn)	M1 antag -2.2 | M1 antag conf inactive | mGluR4 antag inactive
O=C(CCn1c(=O)c2sccc2n(CC(=O)OCc2ccccc2)c1=O)NCc1ccco1	none
Cc1ccc(Cn2c(SCCN3CCCCC3)nc3c2c(=O)[nH]c(=O)n3C)cc1	M1 antag -1.9 | M1 antag conf 457 | mGluR4 antag inactive
CCOCCCn1c(=N)c(C(=O)NCc2ccc3c(c2)OCO3)cc2c(=O)n3cccc(C)c3nc21	M1 antag -10 | M1 antag conf 91 | mGluR4 antag inactive
CNC(=O)OC(C)CNS(=O)(=O)c1ccc(C)cc1 (stereo not drawn)	none (no result: D1 allo mod)
CCOc1ccc2c(c1)c1nnc(SCC(=O)N3CCCCC3C)nc1n2C (stereo not drawn)	M1 antag -3.2 | M1 antag conf inactive | mGluR4 antag inactive
Cc1ccc(Cn2c(SCCN3CCOCC3)nc3c2c(=O)n(C)c(=O)n3C)cc1	none (no result: Jurkat viability, D1 allo mod)
Cc1cc(=O)n2nc(N3CCC(C(=O)N4CCN(Cc5ccccc5)CC4)CC3)sc2n1	M1 antag -6 | M1 antag conf inactive | mGluR4 antag inactive
CCCCN(C(=O)c1ccc(Cl)cc1)C1CC2CCC(C1)N2C (stereo not drawn)	M1 antag -2.1 | M1 antag conf 369 | mGluR4 antag inactive
COCCn1ccc(O)c(Cc2ccc(Cl)cc2)c1=O	none (no result: Jurkat viability, M1 antag, HEK293 NFkB inh, D1 allo mod, M1 agonist)
CCN(CC)c1nc(N2CCOCC2)c(C#N)c2c1CN(C)CC2	none (no result: Jurkat viability, HEK293 NFkB inh, D1 allo mod)
COc1ccc(NC(=O)C2CC(c3cc(OC)c(OC)c(OC)c3)=NO2)cc1OC (stereo not drawn)	none
CSc1ccc(-c2nnn(Cc3ccc(C)cc3)n2)cc1	M1 antag -5.4 (no result: Jurkat viability, HEK293 NFkB inh, D1 allo mod) | M1 antag conf inactive | mGluR4 antag inactive
COC(=O)c1[nH]c2ccc(F)cc2c1NC(=O)CCN1CCN(Cc2ccc3c(c2)OCO3)CC1	M1 antag -7.6 | M1 antag conf 125 | mGluR4 antag inactive
Cc1ccc(C)n1-c1ccc(-c2nnc3n2CCCCC3)s1	M1 antag -1.4 | M1 antag conf inactive | mGluR4 antag inactive
CC(=O)Nc1nc(C(=O)Nc2c(C)n[nH]c2C)cs1	M1 antag -2.9 | M1 antag conf inactive | mGluR4 antag inactive
Cc1cccc(CN2CCN(CC(=O)NCc3cccs3)C2=O)c1	none (no result: Jurkat viability, M1 antag, HEK293 NFkB inh, D1 allo mod, M1 agonist)
COC(=O)C1CCN(c2nc3ccccc3nc2C(C#N)C(=O)OCC(C)C)CC1 (stereo not drawn)	none
CCCn1nnnc1NCc1ccc(N2CCCC2)cc1	none (no result: Jurkat viability, M1 antag, HEK293 NFkB inh, D1 allo mod, M1 agonist)
CCn1c(=NC(=O)c2ccc(S(=O)(=O)N3CCOCC3)cc2)sc2cccc(OC)c21	M1 antag -1.8 | M1 antag conf inactive | mGluR4 antag inactive
